# Screens from PubChem.
# ERp5 block = ERp5 (human) disulfide isomerase inhibition | Q15084 | ERp5 insulin aggregation, absorbance 650 nm, 90 min | inhibition, % at 9.99 µM | 350,000 tested, 0.05% active | AID 651711;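 active means mean replicate inhibition above about 25%, with every replicate also reaching it, limit read from the data, passing the limit was not always enough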
# Target sequence (Q15084 whole entry, looked up): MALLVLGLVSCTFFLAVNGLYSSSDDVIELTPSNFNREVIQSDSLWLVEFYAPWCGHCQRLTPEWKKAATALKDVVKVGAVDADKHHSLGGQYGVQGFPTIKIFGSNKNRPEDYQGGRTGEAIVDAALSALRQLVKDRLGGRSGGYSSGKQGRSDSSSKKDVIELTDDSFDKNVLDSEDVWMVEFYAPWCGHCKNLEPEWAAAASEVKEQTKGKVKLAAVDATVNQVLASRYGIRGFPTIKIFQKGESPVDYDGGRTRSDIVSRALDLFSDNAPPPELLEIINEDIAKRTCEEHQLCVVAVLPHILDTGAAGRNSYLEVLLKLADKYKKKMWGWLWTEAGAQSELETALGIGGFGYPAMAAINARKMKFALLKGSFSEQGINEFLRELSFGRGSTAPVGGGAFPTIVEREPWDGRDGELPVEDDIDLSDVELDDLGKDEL
# PDI inh = blocks human protein disulfide isomerase activity; P07237; PDI insulin aggregation turbidity, A650, 90 min; inhibition, % at 10 µM; 350,000 tested, 0.052% active; AID 588391;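 active means mean inhibition across replicates of 30% or more, whatever share of single replicates reach that level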
# TbMetRS inhib = Trypanosoma brucei MetRS inhibition; 360,000 tested, 0.4% active; purified T. brucei MetRS, ATP depletion, Kinase-Glo luminescence; AID 624268; inhibition, % at 11.9 µM;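 active means inhibition above a per-plate cutoff of the control wells' mean inhibition plus 3 SD, cut at about 5.5% in these data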;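 further: 0% = DMSO wells median and 100% = median of wells with control inhibitor compound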
#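 Material: parasite MetRS enzyme / Replication: singlicate, one well per compound / Signal: luminescence of leftover ATP / Schedule: 2 h aminoacylation at 25 °C after 15 min preincubation / Medium: HEPES-MgCl2-KCl buffer plus DTT, spermine, BSA, pyrophosphatase / Doses: 11.9 µM single point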
# TbMetRS confirm = Trypanosoma brucei MetRS inhibition confirmed | shares compounds with TbMetRS inhib | T. brucei MetRS enzyme, luminescence (ATP depletion) | inhibition, % at 11.9 µM | 1,400 tested, 93% active | AID 624412; in the data active means inhibition above about 7%
# Jurkat tox = counter-screen for T. brucei MetRS inhibitors: Jurkat cell cytotoxicity. shares compounds with TbMetRS inhib. inhibition, % at 8.3 µM. 1,400 tested, 12% active. Jurkat cells viability, ATP luminescence; in the data active means inhibition above about 15%;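 further: 0% = vehicle and 100% = reference inhibitor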
# TbMetRS FP orth = T. brucei MetRS inhibition, orthogonal assay; shares compounds with TbMetRS inhib; purified T. brucei MetRS, fluorescence polarization; inhibition, % at 11.9 µM; 1,400 tested, 44% active; in the data active means inhibition above about 17%;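 further: 0% = vehicle wells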
# * marks the source's active call; other numbers are inactive results; · = no result shown; ! = not active in a repeat. The list is not random: actives were taken first. Their share in the collection is about 0.4%.
SMILES,ERp5 block,PDI inh,TbMetRS inhib,TbMetRS confirm,Jurkat tox,TbMetRS FP orth
CC(C)NC(=O)Nc1cccc2c1O[C@@H](CN(C)S(=O)(=O)c1cn(C)cn1)[C@H](C)CN([C@H](C)CO)C2=O,5,·,·,·,·,·
COCC(=O)N1C[C@@H](C)[C@@H](OC)CN(C)C(=O)c2cc(NC(=O)Nc3cccc(F)c3)ccc2OC[C@@H]1C,10,·,·,·,·,·
CO[C@H]1CN(C)C(=O)c2ccc(NS(=O)(=O)c3cn(C)cn3)cc2OC[C@H](C)N(CC2CC2)C[C@@H]1C,4,·,·,·,·,·
Cc1nn(-c2ccccc2)c(C)c1/C=N/Nc1nc2ccccc2[nH]1,-2,-2,8.0*,14*,9,13
COc1ccc(-c2[nH][nH]c(=O)c2NC(=O)c2ccccn2)cc1,-4,·,-1,·,·,·
O=C(O)CCCn1c(O)c(C=C2N=c3ccccc3=N2)sc1=S,5,-5,29*,44*,9,20*
O=C(Nc1ccc(S(=O)(=O)N2CCCCC2)cc1)c1ccccc1Cl,·,-1,-1,·,·,·
Cn1c(=O)n(C)c2cc3[nH]cnc3cc21,3,-5,-1,·,·,·
COC(=O)C1=C(N)Oc2cc(C)n(CCCn3ccnc3)c(=O)c2C1c1cccc(Cl)c1 (configuration not stated),·,1,19*,3,1,4
O=C(c1cnccn1)N1CC(=O)N2[C@@H](CO)[C@H](c3ccc(/C=C/c4ccccc4)cc3)[C@@H]2C1,-1,·,·,·,·,·
C[C@@H]1CN([C@H](C)CO)S(=O)(=O)c2ccc(-c3ccccc3)cc2O[C@H]1CN(C)C,1,·,·,·,·,·
Cc1cccc(OCC(=O)Nc2ccccc2C(=O)N2CCOCC2)c1,·,-6,0,·,·,·
COc1ccc(NC(=O)N(C)C[C@H]2Oc3ncc(-c4cccnc4)cc3C(=O)N([C@@H](C)CO)C[C@H]2C)cc1,6,·,·,·,·,·
C[C@H]1CN([C@@H](C)CO)C(=O)c2cccc(NC(=O)NC3CCCCC3)c2O[C@@H]1CN(C)CC1CC1,-4,·,·,·,·,·
O=C(c1cccc(F)c1)N1CC(=O)N2[C@H](CO)[C@@H](c3ccc(-c4cccnc4)cc3)[C@H]2C1,-4,·,·,·,·,·
CCCNC(=O)N(C)C[C@@H]1Oc2cc(C#CCC(C)C)ccc2S(=O)(=O)N([C@H](C)CO)C[C@H]1C,-2,·,·,·,·,·
O=C(Nc1ccccc1)C1=C[C@@H](c2ccc(C(F)(F)F)cc2)C[C@@H](OCc2ccc(CO)cc2)O1,2,-3,0,·,·,·
Nc1nc2ccccc2n1CCOc1ccccc1Cl,·,3,67*,80*,8,44*
Clc1ccccc1OCCn1nnc2ccccc21,3,15,0,·,·,·
CCC(=O)Nc1ccc2c(c1)C(=O)N(C)C[C@@H](OC)[C@@H](C)CN(C(=O)NC(C)C)[C@@H](C)CO2,6,·,·,·,·,·
C=CCNC(=S)NNC(=O)c1ccc(=O)n(Cc2ccccc2)c1,-3,0,13*,24*,1,9
CCC(=O)N(C)C[C@H]1Oc2cc(C#Cc3ccncc3)ccc2S(=O)(=O)N([C@@H](C)CO)C[C@H]1C,-4,·,·,·,·,·
COc1ccc(NC(=O)CN(C)C(=O)c2ccc3c(c2)NC(=O)CS3)cc1,-2,-5,7.9*,33*,-8,6
COc1ccc(C(=O)NC(=S)NNC(=O)c2cnccn2)cc1,·,-6,0,·,·,·
C[C@@H]1CN([C@@H](C)CO)C(=O)c2cc(NS(=O)(=O)c3ccc(Cl)cc3)ccc2O[C@@H](C)CCCCO[C@H]1CN(C)C,-3,·,·,·,·,·
SMILES,ERp5 block,PDI inh,TbMetRS inhib,TbMetRS confirm,Jurkat tox,TbMetRS FP orth
COc1ccccc1N1C(=O)c2ccccc2NC1c1ccc(O)cc1 (configuration not stated),3,7,6.8*,5,-9,1
O=C(C[C@H]1C=C[C@H](NC(=O)c2cccnc2)[C@H](CO)O1)NCc1ccncn1,11,·,·,·,·,·
COc1ccc(NC(=O)Nc2ccc3c(c2)CC(=O)N([C@@H](C)CO)C[C@@H](C)[C@H](CN(C)S(=O)(=O)c2ccc(C)cc2)O3)cc1,1,·,·,·,·,·
COc1ccc(CCNC(=O)CSc2nnc3c(n2)[nH]c2ccc(F)cc23)cc1OC,0,-5,0,·,·,·
Nc1nnc(COc2ccc(Br)cc2Br)s1,0,-4,21*,42*,4,20*
C=CCc1cccc(CNc2cnc3ccccc3c2)c1O,0,10,6.0*,12*,31*,13
COc1ccc(-c2cc(C(=O)NN)[nH]n2)cc1,-3,-3,-2,·,·,·
Cc1cc(=O)[nH]c(N/N=C/c2c(C)nn(-c3ccccc3)c2C)n1,-2,-3,-1,·,·,·
COc1cccc(C2CC(c3ccccc3Cl)Nc3nc(N)nn32)c1 (configuration not stated),·,-3,-1,·,·,·
Cc1[nH]c2ccccc2c1C(=O)C(=O)N1CCN(c2ccccc2F)CC1,2,1,7.2*,20*,-5,6
Nc1cc(Oc2ccc(Cl)cc2Cl)nc(N)n1,-3,-3,22*,31*,-1,24*
CCC[C@H]1CN(Cc2cccnc2)C(=O)[C@@H]1CC(=O)Nc1ccc(Br)cc1,-1,3,72*,87*,-4,61*
C[C@@H]1CN([C@@H](C)CO)C(=O)c2cc(NS(=O)(=O)c3cn(C)cn3)ccc2O[C@@H](C)CCCCO[C@@H]1CN(C)C(=O)NC1CCCCC1,-7,·,·,·,·,·
O=C(O)C1=C[C@@H](c2ccc3c(c2)Cc2ccccc2-3)C[C@@H](OCc2ccc(CO)cc2)O1,-1,·,·,·,·,·
Cc1nc2ccccc2c2oc(C(=O)N3CCc4ccccc4C3)cc12,6,·,8.7*,8.9*,6,11
C[C@@H]1CN([C@@H](C)CO)C(=O)c2cc(C#Cc3ccccc3F)cnc2O[C@@H]1CN(C)C(=O)C1CCCCC1,2,·,·,·,·,·
O=C(N/C(=C/c1ccc(Cl)cc1)c1nc2ccccc2[nH]1)c1ccco1,·,5,-1,·,·,·
COCCN(C(=O)c1csnn1)C(C(=O)NC1CCCCC1)c1ccccc1 (configuration not stated),-3,-3,0,·,·,·
CN(c1cccc(Cl)c1)S(=O)(=O)c1cccc(C(=O)Nc2nc3ccccc3[nH]2)c1,-5,-23,33*,44*,68*,22*
COc1ccc(S(=O)(=O)Nc2ccc3c(c2)C(=O)N([C@H](C)CO)C[C@@H](C)[C@H](CN(C)C(=O)Nc2ccccc2)O3)cc1,0,·,·,·,·,·
Oc1oc(-c2ccc(Br)cc2)nc1C=Nc1ccc(Br)cn1,-1,-7,8.7*,65*,-4,32*
Cc1ccc(S(=O)(=O)NNC(=O)Nc2ccc(Cl)c(Cl)c2)cc1,5,-2,12*,13*,1,10
